What was measured:
[1] = tested on: tumor infiltrating immune cells; assay: Flow cytometry analysis of tumor-infiltrating immune cells; assay type: in vivo, BALB/c mice; conditions: CT26 tumor-bearing mice, 16 mg/kg daily, 5 days
In short: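 Tumor-bearing mice (n = 5) got vehicle or test compound. Tumors were cut up and digested in RPMI 1640 with 0.1% type IV collagenase and 0.01% DNase I at 37 °C for 45 min, passed through a 70 μm strainer, and red cells lysed. Cells were Fc-blocked on ice for 15 min and surface-stained on ice for 30 min. MDSCs were scored as a proportion of CD45⁺ cells (mean ± SEM).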

CT26 cells = assay: SRB cell proliferation assay, CT26; assay type: cell-based, murine; conditions: gradient concentrations, 72 h
MC38 cells = assay: SRB cell proliferation assay, MC38; assay type: cell-based, murine; conditions: gradient concentrations, 72 h

O=C(/C=C/c1cccnc1)NCCCCC1CCN(C(=O)c2ccccc2)CC1 [FK866]
infiltrating MDSCs in CT26 tumors [1]: did not affect | cell growth sensitivity (CT26 cells): did not show the apparent growth dependency | cell growth sensitivity (MC38 cells): did not show the apparent growth dependency
